Assay results as given in ChEMBL document CHEMBL5705894, “SB1518, a novel macrocyclic pyrimidine-based JAK2 inhibitor for the treatment of myeloid and lymphoid malignancies” (Leukemia, 2011).
Calls of active or inactive are those of the source. The calls are words filed in the database; no cut-off is given here.

How the values were obtained:
[1] = test system: Tyrosine-protein kinase JAK2 (Mus musculus), Q62120 [V617F]; experiment: Inhibition of JAK2 V617F mutant expressed in mouse BaF3 cells assessed as decreased total tyrosine phosphorylation at 1000 nM incubated for 3 hrs by Western blotting analysis; format: cell-based
Chain of Tyrosine-protein kinase JAK2 (Mus musculus), Q62120 [V617F] (Q62120 as listed by the source): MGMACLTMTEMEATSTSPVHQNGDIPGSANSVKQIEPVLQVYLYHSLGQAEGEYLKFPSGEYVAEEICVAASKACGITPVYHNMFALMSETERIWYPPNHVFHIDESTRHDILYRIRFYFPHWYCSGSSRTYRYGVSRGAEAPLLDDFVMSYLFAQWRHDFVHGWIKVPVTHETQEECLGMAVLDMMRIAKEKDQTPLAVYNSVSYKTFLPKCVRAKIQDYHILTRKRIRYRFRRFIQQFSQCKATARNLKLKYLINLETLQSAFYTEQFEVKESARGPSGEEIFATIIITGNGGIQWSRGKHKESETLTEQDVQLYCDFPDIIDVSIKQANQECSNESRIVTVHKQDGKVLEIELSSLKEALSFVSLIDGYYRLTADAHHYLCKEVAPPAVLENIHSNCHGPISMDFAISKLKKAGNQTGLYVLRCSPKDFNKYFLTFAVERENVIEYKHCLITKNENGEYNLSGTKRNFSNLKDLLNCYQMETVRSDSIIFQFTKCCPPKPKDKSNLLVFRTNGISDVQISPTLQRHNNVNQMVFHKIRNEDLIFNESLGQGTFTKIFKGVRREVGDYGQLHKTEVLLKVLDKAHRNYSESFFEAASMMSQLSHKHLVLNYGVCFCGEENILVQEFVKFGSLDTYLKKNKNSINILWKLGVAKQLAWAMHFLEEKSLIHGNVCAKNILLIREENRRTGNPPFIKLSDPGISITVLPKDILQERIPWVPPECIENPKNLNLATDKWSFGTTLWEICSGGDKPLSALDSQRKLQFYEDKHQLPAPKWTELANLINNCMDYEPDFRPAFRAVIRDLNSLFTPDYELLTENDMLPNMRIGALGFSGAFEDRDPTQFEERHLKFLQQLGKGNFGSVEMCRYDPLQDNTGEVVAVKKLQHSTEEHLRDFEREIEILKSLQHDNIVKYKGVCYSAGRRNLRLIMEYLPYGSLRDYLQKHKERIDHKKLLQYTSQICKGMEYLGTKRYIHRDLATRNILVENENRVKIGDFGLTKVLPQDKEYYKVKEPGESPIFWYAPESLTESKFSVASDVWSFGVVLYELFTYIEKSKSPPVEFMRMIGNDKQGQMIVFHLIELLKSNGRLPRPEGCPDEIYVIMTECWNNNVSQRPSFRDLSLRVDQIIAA

[2] = test system: Tyrosine-protein kinase JAK2 (Mus musculus), Q62120 [V617F]; experiment: Inhibition of JAK2 V617F mutant expressed in mouse BaF3 cells assessed as reduction of STAT5 phosphorylation at Y694 by Western blotting analysis; format: cell-based
Karpas-1106P = experiment: Induction of apoptosis in human KARPAS-1106P cells assessed as activation of caspase-3/7 incubated for 16 hrs; format: functional, cell-based
Method in brief: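 SET-2 and Karpas 1106P cells were exposed to graded drug concentrations for 16 h. Apoptosis was read as caspase-3/7 activation.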

SET-2 [3] = experiment: Induction of cell cycle arrest in human SET2 cells expressing JAK2 V617F mutant assessed as accumulation of cells at G0/1 phase incubated for 24 hrs by PI staining based flow cytometry; format: functional
Method in brief: (§1)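 Cells were fixed in 70% ice-cold ethanol and stained with propidium iodide, then analysed by flow cytometry for cell-cycle distribution.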

SET-2 [4] = experiment: Induction of cell cycle arrest in human SET2 cells expressing JAK2 V617F mutant assessed as decrease in accumulation of cells at S-phase incubated for 24 hrs by PI staining based flow cytometry; format: functional; method in brief: as §1
MKN-7 = experiment: Antiproliferative activity against human MKN-7 cells assessed as inhibition of cell viability incubated for 48 hrs by CellTiterGlo assay; format: functional, cell-based; conditions: MKN-7, 48 h
Method in brief: (§2)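 Cells seeded at 30–50% confluency in 96-well plates, then treated the next day in triplicate at up to 10 μM for 48 h. Viability read by CellTiter-Glo luminescence. IC50 taken from fitted dose–response curves.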

SNU-475 = experiment: Antiproliferative activity against human SNU-475 cells assessed as inhibition of cell viability incubated for 48 hrs by CellTiterGlo assay; format: functional, cell-based; conditions: SNU-475, 48 h; method in brief: as §2
SNU-387 = experiment: Antiproliferative activity against human SNU-387 cells assessed as inhibition of cell viability incubated for 48 hrs by CellTiterGlo assay; format: functional, cell-based; conditions: SNU-387, 48 h; method in brief: as §2
COLO 205 = experiment: Antiproliferative activity against human COLO 205 cells assessed as inhibition of cell viability incubated for 48 hrs by CellTiterGlo assay; format: functional, cell-based; conditions: COLO 205, 48 h; method in brief: as §2
LNCaP = experiment: Antiproliferative activity against human LNCaP cells assessed as inhibition of cell viability incubated for 48 hrs by CellTiterGlo assay; format: functional, cell-based; method in brief: as §2
A2780 = experiment: Antiproliferative activity against human A2780 cells assessed as inhibition of cell viability incubated for 48 hrs by CellTiterGlo assay; format: functional, cell-based; conditions: A2780, 48 h; method in brief: as §2
U-266 = experiment: Antiproliferative activity against human U-266 cells assessed as inhibition of cell viability incubated for 48 hrs by CellTiterGlo assay; format: functional, cell-based; conditions: U-266, 48 h; method in brief: as §2
BaF3 = experiment: Antiproliferative activity against mouse BaF3 cells harboring JAK2 V617F mutant assessed as inhibition of cell viability incubated for 48 hrs by CellTiterGlo assay; format: functional, cell-based; conditions: BaF3, 48 h; method in brief: as §2
MV4-11 = experiment: Antiproliferative activity against human MV4-11 cells harboring FLT3-ITD mutant assessed as inhibition of cell viability incubated for 48 hrs by CellTiterGlo assay; format: functional, cell-based; conditions: MV4-11, 48 h; method in brief: as §2
Jurkat E6.1 = experiment: Antiproliferative activity against human Jurkat E6.1 cells assessed as inhibition of cell viability incubated for 48 hrs by CellTiterGlo assay; format: functional, cell-based; conditions: Jurkat E6.1, 48 h; method in brief: as §2
MOLT-4 = experiment: Antiproliferative activity against human MOLT-4 cells assessed as inhibition of cell viability incubated for 48 hrs by CellTiterGlo assay; format: functional, cell-based; conditions: MOLT-4, 48 h; method in brief: as §2
SET-2 [5] = experiment: Anti-tumor activity against human SET2 cells xenografted in SCID Beige mouse assessed as tumor growth inhibition at 150 mg/kg, po administered for 18 days and measured twice a week relative to control; format: functional; conditions: SET-2, 432 h, time 18 day, read-out: TGI
Method in brief: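 SCID beige mice received 5 × 10^6 SET-2 cells subcutaneously in the right flank, in serum-free medium mixed 1:1 with Matrigel. Dosing began when tumors averaged about 280 mm3 (day 31). Oral gavage at 10 ml/kg for 18 consecutive days, 12 mice per group. Caliper volume = (w² × l)/2. Animals were killed 3 h after the final dose.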

Mus musculus = experiment: In vivo inhibition of JAK2 V617F mutant in SCID Beige mouse xenografted with human SET2 cells assessed as decreased STAT5 phosphorylation at Y694 at 75 to 150 mg/kg, po administered for 18 days and measured after 3 hrs by Western blotting analysis; format: functional, organism-based; conditions: dose 75-150 mg/kg, time 18.0 day
Method in brief: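 Subcutaneous SET-2 tumors in SCID beige mice. Single oral doses of 75 or 150 mg/kg were given at about 300 mm3 tumor size; in the chronic arm, dosing ran for 18 days. Tumors were collected 3 h post-dose, lysed, and immunoblotted for pJAK2 (Y1007/8) and pSTAT5.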

[6] = Cytotoxicity against human EPC cells derived from polycythemia vera patients assessed as inhibition of cell viability incubated for 48 hrs by CellTiterGlo assay; format: toxicity, cell-based
Method in brief: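 Erythroid progenitors expanded from PBMCs of PV patients or normal volunteers using a 2-step protocol. On day 12 of expansion, cells were exposed to compound for 48 h and viability was read by CellTiter-Glo. Day-12 cells were phenotyped by CD71/CD235A flow staining.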

[7] = Induction of apoptosis in human EPC cells derived from polycythemia vera patients assessed as activation of caspase-3/7 level incubated for 16 hrs; format: toxicity, cell-based; conditions: Homo sapiens, EPC
[8] = In vivo inhibition of JAK2 V617F mutant in athymic BALB/c nude mouse xenografted with mouse BaF3 cells administered for 24 hrs; format: functional
[9] = target: Tyrosine-protein kinase JAK2 (Homo sapiens) (UniProt O60674); conditions: HEK-293T, dose 8-1000 nM, time 3.0 hrs
Chain of Tyrosine-protein kinase JAK2 (Homo sapiens) (O60674 whole entry): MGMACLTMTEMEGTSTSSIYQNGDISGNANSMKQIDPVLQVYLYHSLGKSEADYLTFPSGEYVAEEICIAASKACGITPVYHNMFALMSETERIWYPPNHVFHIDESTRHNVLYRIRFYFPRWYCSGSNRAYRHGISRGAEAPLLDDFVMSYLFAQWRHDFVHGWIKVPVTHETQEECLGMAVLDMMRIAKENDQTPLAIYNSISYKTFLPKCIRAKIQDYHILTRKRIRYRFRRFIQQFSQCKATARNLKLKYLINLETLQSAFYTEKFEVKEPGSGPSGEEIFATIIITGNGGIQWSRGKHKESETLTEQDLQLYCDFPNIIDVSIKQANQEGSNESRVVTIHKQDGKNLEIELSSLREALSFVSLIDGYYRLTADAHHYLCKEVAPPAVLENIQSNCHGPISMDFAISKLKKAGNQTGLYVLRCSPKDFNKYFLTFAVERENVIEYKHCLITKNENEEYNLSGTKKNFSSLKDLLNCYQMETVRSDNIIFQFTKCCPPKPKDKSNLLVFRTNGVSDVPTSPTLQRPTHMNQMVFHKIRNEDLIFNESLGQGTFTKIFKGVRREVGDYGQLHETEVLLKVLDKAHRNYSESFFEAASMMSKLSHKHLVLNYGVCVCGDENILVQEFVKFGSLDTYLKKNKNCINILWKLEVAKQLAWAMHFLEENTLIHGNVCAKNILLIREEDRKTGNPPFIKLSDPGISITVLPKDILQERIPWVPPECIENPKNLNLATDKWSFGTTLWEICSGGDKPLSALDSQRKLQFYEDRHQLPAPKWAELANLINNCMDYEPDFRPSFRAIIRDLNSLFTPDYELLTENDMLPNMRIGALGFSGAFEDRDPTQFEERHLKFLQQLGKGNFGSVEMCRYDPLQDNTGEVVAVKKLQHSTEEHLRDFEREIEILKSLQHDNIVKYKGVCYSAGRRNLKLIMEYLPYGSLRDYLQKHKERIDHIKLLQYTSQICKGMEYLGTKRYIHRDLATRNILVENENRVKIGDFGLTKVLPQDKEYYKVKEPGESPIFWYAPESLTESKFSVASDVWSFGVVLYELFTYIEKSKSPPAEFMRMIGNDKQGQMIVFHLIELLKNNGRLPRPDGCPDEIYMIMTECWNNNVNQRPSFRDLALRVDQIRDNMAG

[10] = target: Tyrosine-protein kinase JAK2 (Homo sapiens) (UniProt O60674); conditions: HEK-293T, dose 8-1000 nM, time 3.0 hrs; remark: listed apart in the source
[11] = target: Tyrosine-protein kinase JAK2 (Homo sapiens) (UniProt O60674); conditions: Jurkat, dose 40-1000 nM, time 3.0 hrs
[12] = target: Tyrosine-protein kinase JAK2 (Homo sapiens) (UniProt O60674); conditions: KARPAS-1106P, dose 8-1000 nM, time 3.0 hrs
[13] = target: Tyrosine-protein kinase JAK2 (Homo sapiens) (UniProt O60674); conditions: Jurkat, dose 8-1000 nM, time 3.0 hrs
[14] = test system: Tyrosine-protein kinase JAK2 (Homo sapiens), O60674 [V617F]; conditions: HEL 92.1.7, dose 1000.0 nM, time 4-24 hrs
Chain of Tyrosine-protein kinase JAK2 (Homo sapiens), O60674 [V617F] (O60674 whole entry V617F): as the sequence (O60674 whole entry) above, with V617F counted along it

[15] = test system: Tyrosine-protein kinase JAK2 (Homo sapiens), O60674 [V617F]; conditions: HEL 92.1.7, dose 1000.0 nM, time 3.0 hrs
[16] = test system: Tyrosine-protein kinase JAK2 (Homo sapiens), O60674 [V617F]; conditions: SET2, dose 1000.0 nM, time 3.0 hrs

inhibition [1]: Active | inhibition [2]: Active | EC50 (Karpas-1106P): 1120 nM | IC50 (MKN-7): 2040 nM | IC50 (SNU-475): 2440 nM | IC50 (SNU-387): 2030 nM | IC50 (COLO 205): 2620 nM | IC50 (LNCaP): 917 nM | IC50 (A2780): 664 nM | IC50 (BaF3): 160 nM | IC50 (MV4-11): 47 nM | IC50 (Jurkat E6.1): 839 nM | IC50 (MOLT-4): 750 nM | inhibition [9]: Dose-Dependent Effect | inhibition [10]: Dose-Dependent Effect | inhibition [11]: Active | inhibition [12]: Active | inhibition [13]: Active | inhibition [14]: Tde | inhibition [15]: Active | inhibition [16]: Active
Structure (SMILES): C1=N/C2=N/c3ccc(OCCN4CCCC4)c(c3)COC/C=C/COCc3cccc(c3)C(=C1)N2 [PACRITINIB]
Activity (Karpas-1106P): Dose-Dependent Effect | Activity (SET-2 [3]): Dose-Dependent Effect | Activity (SET-2 [4]): Dose-Dependent Effect | IC50 (U-266): 1350 nM | inhibition in vivo at 150 mg/kg (SET-2 [5]): 61% | Activity (Mus musculus): Active | IC50 [6]: 260 nM | EC50 [7]: 224 nM | FIC50 [8]: 0.019 µM
